Test results published in PMC10213863 (Cell Reports Medicine, 2023).
Like-named read-outs stand apart in the source and are kept apart here.

How the values were obtained:
TLR7 [1] = target: T1, TLR7 (Homo sapiens, UniProt Q9NYK1); test: Ramos Blue NF-κB/AP-1 reporter B cell line, TLR7 stimulation; format: cell-based; conditions: Ramos cells, mean ± SD
T1 sequence (Q9NYK1 27-1049): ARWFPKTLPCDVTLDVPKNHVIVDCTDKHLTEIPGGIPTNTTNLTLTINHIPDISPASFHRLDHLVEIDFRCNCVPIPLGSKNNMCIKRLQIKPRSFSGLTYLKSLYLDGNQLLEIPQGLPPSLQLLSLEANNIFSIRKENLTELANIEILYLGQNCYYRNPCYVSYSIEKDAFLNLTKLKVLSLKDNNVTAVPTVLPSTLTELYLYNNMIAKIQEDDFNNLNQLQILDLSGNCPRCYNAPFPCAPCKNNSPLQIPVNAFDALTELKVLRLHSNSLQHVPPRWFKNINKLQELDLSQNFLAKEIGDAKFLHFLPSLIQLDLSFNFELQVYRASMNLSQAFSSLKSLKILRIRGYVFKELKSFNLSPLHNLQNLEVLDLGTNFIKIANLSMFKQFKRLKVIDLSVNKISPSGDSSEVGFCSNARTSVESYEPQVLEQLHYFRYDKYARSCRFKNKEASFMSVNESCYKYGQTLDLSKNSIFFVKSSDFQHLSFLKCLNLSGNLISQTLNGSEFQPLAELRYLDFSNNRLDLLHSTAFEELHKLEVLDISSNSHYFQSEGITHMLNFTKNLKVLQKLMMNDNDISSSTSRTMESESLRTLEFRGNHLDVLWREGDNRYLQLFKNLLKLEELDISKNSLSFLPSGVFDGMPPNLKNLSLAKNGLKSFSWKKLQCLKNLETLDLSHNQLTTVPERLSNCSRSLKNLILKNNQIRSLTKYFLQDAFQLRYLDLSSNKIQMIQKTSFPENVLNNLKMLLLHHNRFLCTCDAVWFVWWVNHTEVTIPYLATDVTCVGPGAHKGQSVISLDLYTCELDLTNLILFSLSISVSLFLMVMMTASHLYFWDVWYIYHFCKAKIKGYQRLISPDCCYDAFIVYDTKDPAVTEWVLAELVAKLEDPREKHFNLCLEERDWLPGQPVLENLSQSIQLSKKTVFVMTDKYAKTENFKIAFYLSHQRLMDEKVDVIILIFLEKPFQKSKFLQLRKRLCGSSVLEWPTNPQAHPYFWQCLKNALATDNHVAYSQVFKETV
In short: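 Ramos Blue B reporter cells were pre-treated 30 min at 37°C, 5% CO2 with increasing concentrations of test compound or 0.25% v/v DMSO. They were then stimulated with the respective agonist, and reporter activity was read.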

[2] = system: TMPD-induced peritonitis in Balb/c mice; test: Mouse TMPD peritonitis; format: in vivo; conditions: prophylactic oral b.i.d.
In short: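 Female Balb/c mice (5 per group) were dosed orally b.i.d. from day −1 with test compound in 0.5% MC/0.5% Tween80, or vehicle. On day 0 they were injected i.p. with 0.5 mL TMPD; naive mice were controls. Peritoneal lavage (HBSS, 2% FBS) supernatants were assayed for CCL2 by ELISA. Inflammatory monocytes were counted by flow (live/dead, CD11b, Ly6C, Ly6G). ISGs were measured by qPCR (2−ΔΔCt vs HPRT, triplicates), averaged and normalized to naive = 100%.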

TLR7 [3] = target: T2, TLR7 (Mus musculus, UniProt P58681); test: Acute cytokine release in vivo assay, TLR7 agonist; conditions: 129/Sv mice; single p.o. dose 1.5 or 15 mg/kg
T2 sequence (P58681 27-1050): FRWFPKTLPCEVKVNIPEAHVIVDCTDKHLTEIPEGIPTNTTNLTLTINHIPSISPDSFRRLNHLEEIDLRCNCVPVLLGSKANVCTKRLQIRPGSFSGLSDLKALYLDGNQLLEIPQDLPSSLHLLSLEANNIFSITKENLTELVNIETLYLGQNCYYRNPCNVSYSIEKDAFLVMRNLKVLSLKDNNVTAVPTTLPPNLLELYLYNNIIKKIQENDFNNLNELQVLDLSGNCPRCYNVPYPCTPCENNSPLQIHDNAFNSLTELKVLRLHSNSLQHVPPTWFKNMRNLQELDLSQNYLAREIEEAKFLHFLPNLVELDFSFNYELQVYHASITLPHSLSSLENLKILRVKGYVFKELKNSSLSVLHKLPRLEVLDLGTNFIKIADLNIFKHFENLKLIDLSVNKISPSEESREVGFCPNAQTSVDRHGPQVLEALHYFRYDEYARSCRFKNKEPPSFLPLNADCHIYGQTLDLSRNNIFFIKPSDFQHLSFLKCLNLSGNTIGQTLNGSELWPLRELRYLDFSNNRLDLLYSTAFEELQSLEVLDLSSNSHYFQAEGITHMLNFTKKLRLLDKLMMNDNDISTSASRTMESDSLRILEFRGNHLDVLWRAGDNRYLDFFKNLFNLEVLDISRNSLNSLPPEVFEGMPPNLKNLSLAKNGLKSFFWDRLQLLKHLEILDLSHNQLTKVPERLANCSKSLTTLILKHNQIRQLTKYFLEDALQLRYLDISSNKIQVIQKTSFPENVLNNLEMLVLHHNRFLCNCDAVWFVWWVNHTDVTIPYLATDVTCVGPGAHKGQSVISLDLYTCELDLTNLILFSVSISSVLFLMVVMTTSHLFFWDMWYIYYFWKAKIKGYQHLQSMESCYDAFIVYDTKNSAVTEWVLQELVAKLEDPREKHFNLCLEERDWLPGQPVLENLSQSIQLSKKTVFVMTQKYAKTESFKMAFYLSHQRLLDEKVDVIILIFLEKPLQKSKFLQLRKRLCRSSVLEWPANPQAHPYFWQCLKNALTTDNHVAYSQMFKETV
In short: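 129/Sv mice (5 per group) got test compound orally in 0.5% methylcellulose/0.5% Tween-80, or vehicle alone. At 1 h they were injected i.v. with the TLR agonist (line 1: 20 μg R0006; line 2: CpG1585), each pre-complexed with 140 μg DOTAP in HBSS. At 3 h, EDTA blood was taken. Plasma IFN-α (both lines) and TNF were measured by ELISA, single technical replicate per mouse. Serum drug levels were measured by LC-MS/MS.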

TLR7 [4] = target: T1, TLR7; test: Isolated human pDC assay, ssRNA-driven IFN-α; format: cell-based; conditions: fixed dose of MHV370
In short: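 pDCs were negatively enriched from PBMCs and resuspended in RPMI1640 with 10 ng/mL recombinant human IL-3. They were pre-treated 30 min with test compound or 0.25% v/v DMSO. Stimulation was 20 h at 37°C, 5% CO2 with ssRNA40 (10 μg/mL plus 25 μg/mL DOTAP) or ODN2216 (0.3 μM). IFN-α in supernatants was read by AlphaLisa; viability by CellTiter-Glo.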

[5] = system: SLE immune-complex-driven IFN-α response in PBMCs; test: IFN-α release from PBMCs stimulated with SLE patient sera immune complexes; format: cell-based, human; conditions: PBMCs

For `Cc1cc(N2CCc3c(c(C)nn3CC34CCC(NC(=O)[C@@H]5COCCN5)(CC3)CC4)C2)c2cnn(C)c2n1` [MHV370, (S)-N-(4-((5-(1,6-dimethyl-1H-pyrazolo[3,4-b]pyridin-4-yl)-3-methyl-4,5,6,7-tetrahydro-1H-pyrazolo[4,3-c]pyridin-1-yl)methyl)bicyclo[2.2.2]octan-1-yl)morpholine-3-carboxamide], the IC50 (TLR7 [1]; IC50, CL307-driven reporter gene activity, CL307) was 15 ± 10 nM, the IC50 (TLR7 [1]; read-out: IC50, R848-driven reporter gene activity, R848) was 7 ± 0.1 nM and the “ex vivo stimulated PD marker CD69 in peripheral blood” value [2] was “reduced in peripheral blood of mice in a dose-dependent manner”. For the same compound, the “panel of ISGs in peritoneal cells and blood” value [2] was “dose-dependently suppressed”, the “inflammatory monocytes and CCL2 in the peritoneum” value ([2]; day 7) was “dose-dependent reduction” and the “TLR7-dependent IFN-α and TNF production in plasma” value (TLR7 [3]) was “efficiently inhibited”. For the same compound, the “ssRNA-driven IFN-α responses from pDCs” value (TLR7 [4]) was “blocked”, the “immune-complex-driven responses, sera expressing dsDNA antibodies” value ([5]; MHV370 0.3 μM) was “blocked to a much lesser extent” and the “immune-complex-driven responses, sera positive for RNP/Sm and/or SS-A, or RNP/Sm and/or SS-A plus dsDNA autoantibodies” value ([5]; MHV370 0.3 μM) was “completely blocked”. For the same compound, the “IFN-α suppression, MHV370 added to HCQ” value ([5]; MHV370 1–10 nM combined with variable concentrations of HCQ, SLE immune complexes) was “almost complete suppression”.
